# DENV2 CPE rescue = inhibitors of DENV2 cytopathic effect. DENV2-infected cells, cytopathic effect rescue, plate reader. CPE inhibition, % at 9.99 µM. 350,000 tested, 1.7% active. AID 651640; in the data active means CPE inhibition above about 20%, passing the limit was not always enough; inconclusive means no clear call, values can overlap the other calls; tested in BHK-21 cells;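 further: 0% = median of neutral control wells and 100% = median of positive control wells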
# PglD inh = inhibitors of Campylobacter jejuni PglD acetyltransferase; inhibition, % at 12.5 µM; purified PglD enzyme, DTNB colorimetric CoA detection; 360,000 tested, 0.098% active; in the data active means inhibition above about 16%, passing the limit was not always enough; inconclusive means no clear call, values can overlap the other calls
# E-selectin induc = E-selectin induction on HUVECs | P16581 | HUVEC E-selectin immunofluorescence imaging; normalized: neutral wells 0, TNF-alpha wells 100 | activation, % at 7.58 µM | 260,000 tested, 0.37% active | AID 686992;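 active means mean E-selectin-positive cell signal at least 10% of the positive control, reached in at least 60% of replicates, without over 20% cell loss; inconclusive means no rule given, readout overlaps actives, possibly toxicity-flagged; inactive means the rest, including those meeting only one limit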
#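 Test system – human umbilical vein endothelial cells (HUVEC), E-selectin induction · Input – 3,000 HUVEC seeded per well · Buffer or medium – EGM-2, gelatin · Compound dosing – single-point compound dose · Detection – immunofluorescence imaging · Measure – percent E-selectin-positive cells · Controls – TNF-alpha high, DMSO low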
# ERAP1 HTS inh = ERAP1 (human) enzyme inhibition; inhibition, % at 10.7 µM; 340,000 tested, 0.15% active; Q9NZ08; recombinant ERAP1, Leu-AMC fluorescence, 60 min;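 active means mean replicate inhibition of at least 30%, or all replicates individually reaching that 30% level; inactive means mean below 30% and not every replicate reaching it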;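 further: 0% = neutral control wells and 100% = L-leucinethiol positive control wells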
# Target sequence (Q9NZ08 whole entry, looked up): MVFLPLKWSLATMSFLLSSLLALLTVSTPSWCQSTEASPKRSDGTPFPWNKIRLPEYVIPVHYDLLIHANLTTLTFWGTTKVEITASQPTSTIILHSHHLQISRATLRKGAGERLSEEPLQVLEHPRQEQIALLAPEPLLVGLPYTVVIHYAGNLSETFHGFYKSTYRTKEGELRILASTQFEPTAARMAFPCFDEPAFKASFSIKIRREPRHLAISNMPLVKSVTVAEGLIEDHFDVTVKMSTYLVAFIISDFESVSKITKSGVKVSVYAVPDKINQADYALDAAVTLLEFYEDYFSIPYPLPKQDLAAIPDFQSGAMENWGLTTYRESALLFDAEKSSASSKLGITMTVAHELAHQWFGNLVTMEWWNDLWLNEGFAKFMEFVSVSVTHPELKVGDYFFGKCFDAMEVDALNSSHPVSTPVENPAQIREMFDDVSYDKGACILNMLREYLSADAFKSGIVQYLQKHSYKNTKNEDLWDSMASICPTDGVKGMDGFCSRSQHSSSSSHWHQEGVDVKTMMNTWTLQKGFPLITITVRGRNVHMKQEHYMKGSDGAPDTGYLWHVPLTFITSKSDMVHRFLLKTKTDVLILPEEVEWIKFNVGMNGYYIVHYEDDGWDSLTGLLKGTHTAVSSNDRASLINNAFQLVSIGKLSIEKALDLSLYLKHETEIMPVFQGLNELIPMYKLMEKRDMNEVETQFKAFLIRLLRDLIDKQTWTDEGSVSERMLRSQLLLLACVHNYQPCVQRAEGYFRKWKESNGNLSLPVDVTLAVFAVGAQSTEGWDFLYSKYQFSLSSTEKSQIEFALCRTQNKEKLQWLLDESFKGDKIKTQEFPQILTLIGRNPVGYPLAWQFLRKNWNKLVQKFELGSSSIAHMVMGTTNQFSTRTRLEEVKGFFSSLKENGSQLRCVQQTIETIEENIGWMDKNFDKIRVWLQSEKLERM
# SIRT5 inh = blocks human SIRT5 desuccinylation of peptide. 330,000 tested, 1.1% active. Q9NXA8. inhibition, % at 15 µM. Purified SirT5, succinyl-peptide AMC, trypsin-coupled fluorescence; in the data active means inhibition above about 15%; inconclusive means no clear call, values can overlap the other calls
# * marks the source's active call; other numbers are inactive results; ? = inconclusive; / = not tested or not shown; ! = not active in a repeat. In the library only some 2.5% were active in any assay of this set; here they are far more common.
SMILES,DENV2 CPE rescue,PglD inh,E-selectin induc,ERAP1 HTS inh,SIRT5 inh
COc1cccc(=O)c2c(C)n(-c3ccc(C(=O)O)cc3)c(C)c12,-1.9,/,6.9,1.7,8.4
Cc1cc2[nH]c(=O)c(=O)[nH]c2cc1S(=O)(=O)N1CCN(c2ccccc2)CC1,0.7,1.3,0.1,/,/
O=C(NC12CC3CC(CC(C3)C1)C2)c1cccc([N+](=O)[O-])c1,-3.3,-1.1,-0.2,10.9,0.5
CC(C)OC(=O)N(C)C[C@H]1OCc2cnnn2CCCC(=O)N([C@H](C)CO)C[C@@H]1C,28.5*!,5.5,0.8,-9.2,1.8
O=S(=O)(c1ccc(=S)[nH]c1)N1CCCCC1,2.1,-7.5,/,0.4,-3.3
COc1ccc(S(=O)(=O)Nc2ccc3c(c2)C(=O)N([C@H](C)CO)C[C@H](C)[C@H](CN(C)S(=O)(=O)c2ccccc2)OCCCC[C@H](C)O3)cc1,?,/,-0.1,-3.8,17.3*
CCO[C@@H]1OC(C(=O)NCc2ccccc2)=C[C@H](c2coc3ccccc3c2=O)[C@H]1CCCO,46.7*,-3.1,-0.1,3.3,-2.4
Cc1ccc(S(=O)(=O)Nc2ccc3c(c2)C(=O)N([C@H](C)CO)C[C@H](C)[C@@H](CN(C)C(=O)Nc2cccc4ccccc24)O3)cc1,40.7*,1.2,0.1,0.6,-3.0
Cc1csc(NC(=O)Cc2ccccc2[N+](=O)[O-])n1,-1.0,/,1.2,0.7,16.8*
CC1CCC(NC(=O)COC(=O)CSc2ccc(C(N)=O)cc2[N+](=O)[O-])CC1 (stereo unspecified),-0.2,/,/,6.9,-0.3
Cc1ccc(S(=O)(=O)Nc2ccc(O)c3ncccc23)cc1,107.5*,-0.9,/,-1.2,/
COc1ccc(S(=O)(=O)Nc2ccc3c(c2)[C@H]2C[C@@H](CC(=O)NCC4CC4)O[C@@H](CO)[C@H]2O3)cc1,-3.2,0.6,0.0,1.1,-2.1
COc1ccc(NC(=O)Nc2ccc3c(c2)CC(=O)N([C@@H](C)CO)C[C@@H](C)[C@@H](CN(C)S(=O)(=O)c2ccc(C)cc2)O3)cc1,-10.1,/,0.6,-7.7,1.2
CC(=O)Nc1ccc(OCCCN2CCC(C(O)(c3ccccc3)c3ccccc3)CC2)cc1,34.1*,/,0.9,0.1,-3.8
COc1ccccc1Cc1c(-c2cccc(Br)c2)nc2c(C)cc(Br)cn12,4.7,3.7,4.2,/,19.5*
CC(C)NC(=O)Nc1cccc2c1O[C@H](CN(C)C(=O)Nc1ccccc1)[C@H](C)CN([C@H](C)CO)C2=O,42.4*,-1.1,-0.1,-2.9,-0.2
O=C(Nc1ccc(S(=O)(=O)Nc2nccs2)cc1)c1cccc(F)c1,5.1,1.9,-0.1,-3.5,31.7*
COc1ccc2c3c([nH]c2c1)[C@@H](CO)N(C(=O)c1ccccn1)CC31CCN(C(=O)C2CC2)CC1,?,/,0.0,/,/
FC(F)(F)c1nc2ccccc2n1CCNc1nc(CN2CCCCC2)cs1,29.7*,-3.4,-0.1,-3.1,-3.1
Cc1c(C(=O)c2ccc3c(c2)OCO3)ccc2c1OCO2,-7.4,/,0.0,-2.1,-3.6
C[C@H](CO)N1C[C@H](C)[C@H](CN(C)C)Oc2c(NS(C)(=O)=O)cccc2C1=O,16.6,-1.2,-0.9,-2.4,-2.6
Cc1ccccc1OCC(O)CN1CCCCC1 (stereo unspecified),4.6,/,/,1.2,-1.6
COc1ccc(C(CCN2CCN(c3ccccc3)CC2)c2c(O)cc(OC)cc2OC)cc1 (stereo unspecified),/,1.0,-0.3,/,/
COc1cc(/C(C)=N/NC(=O)CN2CCN(S(=O)(=O)c3ccc(C)cc3)CC2)ccc1O,-2.2,-0.5,0.1,/,-5.1
COc1ccc(NC(=O)CN(C)C(=O)CC2CCCC2)cc1,20.2*,/,0.1,1.5,-4.3
SMILES,DENV2 CPE rescue,PglD inh,E-selectin induc,ERAP1 HTS inh,SIRT5 inh
C[C@H]1CN([C@@H](C)CO)C(=O)c2cccc(NC(=O)CCCCCC(=O)Nc3ccccc3N)c2O[C@@H]1CN(C)Cc1ccc(Cl)c(Cl)c1,6.1,/,-6.6,2.5,-1.3
O=C(C[C@@H]1CC[C@H]2[C@@H](COC[C@@H](O)CN2Cc2cccc(F)c2)O1)NCc1cccc(F)c1,-9.0,5.1,0.1,1.2,-2.3
CCC1CCCCN1CCCNC(=O)c1c(O)nc2ccccn2c1=O (stereo unspecified),-2.1,-0.1,/,-7.9,31.9*
C[C@H]1CN([C@@H](C)CO)C(=O)c2cc(Br)cnc2O[C@H]1CN(C)C(=O)C1CCOCC1,23.6*,-0.5,0.6,1.6,-1.0
CC1CN(C(=O)COC(=O)CSc2ccc(C(N)=O)cc2[N+](=O)[O-])CC(C)O1 (stereo unspecified),-5.0,/,218.7*,2.1,1.3
O=C(CN1C(=O)C2(OCCO2)c2cc(Br)ccc21)NO,2.2,/,-0.2,34.3*,-0.3
CC(=O)C(=Cc1ccc(Cl)cc1)C(=O)c1ccccc1,-6.7,/,1.9,-0.6,1.6
COC(=O)[C@@]1(CCS(=O)(=O)c2ccccc2)N=C(c2ccc(OCCCO)cc2)O[C@H]1c1ccccc1CN=[N+]=[N-],21.6*,-0.6,/,1.7,0.6
CCOC(=O)C(=O)NCC1CCCN1S(=O)(=O)c1cccs1 (stereo unspecified),2.7,-1.2,/,5.0,/
CC(C)CC#Cc1ccc2c(c1)O[C@H](CN(C)S(=O)(=O)c1cccc(F)c1)[C@@H](C)CN([C@H](C)CO)S2(=O)=O,-5.4,-1.4,-0.2,-3.4,15.7*
COc1ccc(-c2csc(C(C)(O)c3ccc(F)c(F)c3)n2)cc1OC (stereo unspecified),21.1*,2.1,0.9,4.6,-3.1
CC1(C)c2[nH]c3ccccc3c2C[C@H]2C(=O)N(CCCO)CC(=O)N21,1.9,-5.2,/,-2.0,0.5
COc1ccc(N2CCN(C(=O)CN(C)S(=O)(=O)c3cc(C)ccc3OC)CC2)cc1,/,10.7,1.2,-2.3,19.4*
CC(Oc1ccc(Cl)cc1Cl)C(=O)N(C)c1ccccc1 (stereo unspecified),0.3,-3.2,/,5.0,/
CN1C(=O)c2cc(NC(=O)C3CCCCC3)ccc2OC[C@@H]2O[C@H](CC(=O)NCCc3ccncc3)CC[C@@H]21,-5.1,-2.1,0.2,0.2,1.6
OC[C@H]1[C@@H]2c3ccccc3NC[C@@H]2N1Cc1ccccc1Cl,32.5*,-2.5,0.0,1.4,4.9

# Source: PubChem
